Structures are written as SMILES. Values after ≈ are worked out from the molar mass of the structure shown.

By EC50 is commonly meant the concentration needed to bring the measured effect to its halfway point. In general, inhibition refers to the percentage by which the read-out fell short of the control.

In one assay the test system is Plasmodium falciparum. Briefly: Antimalarial activity against Plasmodium falciparum K1 by [3H]hypoxanthine uptake. It is filed as functional, organism-based. The gist of the method:
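P. falciparum K1 (multidrug-resistant) asexual erythrocytic stages were kept in continuous in vitro culture. Activity was measured by a microculture radioisotope method. EC50 is the concentration giving 50% reduction in parasite growth, read as in vitro [3H]hypoxanthine uptake.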

Assay [1] relates to Vero. Briefly: Cytotoxicity against african green monkey Vero cells. Format: functional, cell-based, Chlorocebus sabaeus.
Assay [2] can be described thus: Cytotoxicity against human BC1 cells. It is filed as functional, cell-based.
Assay [3] concerns KB. Briefly: Cytotoxicity against human KB cells. It is filed as functional, cell-based.
The test system of assay [4] is KB. The assay is described as follows: Cytotoxicity against human KB cells at 20 ug/mL. Format: functional.
In assay [5] the test system is Vero. Briefly: Cytotoxicity against african green monkey Vero cells at 20 ug/mL. It is filed as functional. Conditions: Chlorocebus sabaeus.
Assay [6] can be described thus: Cytotoxicity against human BC1 cells at 20 ug/mL. It is filed as functional.

`CC1=C[C@H]2O[C@@H]3C[C@H]4OC(=O)/C=C\C=C\[C@H]([C@@H](C)O)OCC/C(C)=C/C(=O)OC[C@@]2(CC1)[C@]4(C)[C@]31CO1` [RORIDIN E]: the EC50 with Plasmodium falciparum was 0.15 ng/mL (≈ 0.291 nM); in the assay with Vero [1] it was 0.4 ng/mL (≈ 0.777 nM); in assay [2] it was 0.7 ng/mL (≈ 1.36 nM); in the assay with KB [3], 0.5 ng/mL (≈ 0.972 nM).
Turning to `CC1=C[C@H]2O[C@@H]3C[C@H]4OC(=O)/C=C\C=C\[C@H]([C@@H](C)O)OCC[C@@H](C)[C@H](O)C(=O)OC[C@@]2(CC1)[C@]4(C)[C@]31CO1` [RORIDIN A], the EC50 in the assay on Plasmodium falciparum is 0.31 ng/mL (≈ 0.582 nM); in the assay on Vero [1] it was 1.7 ng/mL (≈ 3.19 nM); in assay [2] it was 5 ng/mL (≈ 9.39 nM); with KB [3] it was 1 ng/mL (≈ 1.88 nM).
The matching figures for `CC(=O)O[C@H](C)[C@H]1/C=C/C=C\C(=O)O[C@@H]2C[C@H]3O[C@@H]4C=C(C)CC[C@]4(COC(=O)/C=C(\C)CCO1)[C@]2(C)[C@]31CO1` [RORIDIN E ACETATE]: 0.06 ng/mL, 4.1 ng/mL, 15 ng/mL and 14 ng/mL.
On the same counts, the results for `CC1=C[C@H]2O[C@@H]3C[C@H]4OC(=O)/C=C\C=C\C(=O)OCC/C(C)=C/C(=O)OC[C@@]2(CC1)[C@]4(C)[C@]31CO1` [VERRUCARIN J] are 0.2 ng/mL (≈ 0.413 nM), 1.2 ng/mL (≈ 2.48 nM), 14 ng/mL (≈ 28.9 nM) and 3.9 ng/mL (≈ 8.05 nM).
With `C[C@@H]1CC[C@H]2[C@@H](C)C(=O)O[C@@H]3O[C@@]4(C)CC[C@@H]1[C@]32OO4` [ARTEMISININ], the inhibition at 20 µg/mL (with KB [4]; in the assay with Vero [5]; in assay [6]) was below 50% in each case.
Regarding `CC1=C[C@H]2O[C@@H]3C[C@H]4OC(=O)/C=C\C=C\C(=O)OCC[C@@H](C)[C@H](O)C(=O)OC[C@@]2(CC1)[C@]4(C)[C@]31CO1` [VERRUCARIN A], the EC50 with Plasmodium falciparum worked out at 0.9 ng/mL (≈ 1.79 nM); with Vero [1], 1.1 ng/mL (≈ 2.19 nM); in assay [2], 4.2 ng/mL (≈ 8.36 nM); in the assay on KB [3], 1.2 ng/mL (≈ 2.39 nM).
